# Hits are enriched below; roughly 3.7% of the tested compounds scored in any of these assays.
# KCNK9 inh: blocks the human KCNK9 two-pore domain potassium channel; 1.2% of 310,000 active; HEK293 KCNK9, FluxOR thallium flux fluorescence; hits give low values; B-score at 10 µM;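 active = ratio B-score over 3 SD below the library mean, with starting fluorescence within 5 SD of its mean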;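 note: negative B-score means less thallium flux so channel inhibition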
# hERG protect: shields human hERG channel from block by proarrhythmic agents; CHO-hERG, FluxOR thallium flux, dofetilide IC70 present; 0.51% of 310,000 active; activation (rescue from dofetilide block), less the hit threshold, % at 10 µM;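 active = activation above the mean of controls blocked by dofetilide plus 5 SD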;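 note: thallium influx through hERG after potassium depolarization seen as dye fluorescence rise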
# Target sequence (Q12809 whole entry, looked up): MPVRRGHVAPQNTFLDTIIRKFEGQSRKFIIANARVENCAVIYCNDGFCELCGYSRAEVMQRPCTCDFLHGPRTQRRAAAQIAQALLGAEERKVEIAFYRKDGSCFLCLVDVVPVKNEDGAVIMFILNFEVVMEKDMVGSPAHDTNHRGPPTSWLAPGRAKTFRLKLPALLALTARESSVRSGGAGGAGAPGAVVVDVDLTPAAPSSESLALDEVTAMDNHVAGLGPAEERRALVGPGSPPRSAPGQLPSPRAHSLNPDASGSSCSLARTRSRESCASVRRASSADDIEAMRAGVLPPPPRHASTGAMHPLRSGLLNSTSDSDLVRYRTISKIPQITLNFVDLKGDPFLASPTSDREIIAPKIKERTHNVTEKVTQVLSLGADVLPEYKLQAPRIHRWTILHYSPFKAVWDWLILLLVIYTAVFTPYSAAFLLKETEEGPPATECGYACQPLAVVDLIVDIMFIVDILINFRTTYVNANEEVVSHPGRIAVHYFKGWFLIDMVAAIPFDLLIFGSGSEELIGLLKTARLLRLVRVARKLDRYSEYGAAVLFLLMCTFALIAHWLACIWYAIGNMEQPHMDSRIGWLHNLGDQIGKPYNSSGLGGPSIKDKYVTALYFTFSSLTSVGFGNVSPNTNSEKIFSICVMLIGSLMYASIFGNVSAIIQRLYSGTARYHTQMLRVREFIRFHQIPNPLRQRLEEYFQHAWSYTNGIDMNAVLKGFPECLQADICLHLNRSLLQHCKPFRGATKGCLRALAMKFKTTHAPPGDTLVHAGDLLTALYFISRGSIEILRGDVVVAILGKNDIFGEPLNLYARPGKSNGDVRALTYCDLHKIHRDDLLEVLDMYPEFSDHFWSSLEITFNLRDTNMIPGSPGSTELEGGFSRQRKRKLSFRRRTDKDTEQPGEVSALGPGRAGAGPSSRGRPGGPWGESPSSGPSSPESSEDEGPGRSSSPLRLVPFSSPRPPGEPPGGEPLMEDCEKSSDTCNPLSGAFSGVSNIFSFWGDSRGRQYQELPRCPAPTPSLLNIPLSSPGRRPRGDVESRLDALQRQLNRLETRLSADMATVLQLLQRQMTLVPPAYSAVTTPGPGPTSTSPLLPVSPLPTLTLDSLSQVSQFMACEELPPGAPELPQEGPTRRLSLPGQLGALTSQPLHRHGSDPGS
# KCNQ1 act: human KCNQ1 channel potentiation or activation; P51787; CHO-K1 KCNQ1, thallium flux FluxOR fluorescence; hits give high values; B-score at 10 µM; 0.35% of 310,000 active; AID 2648;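 active = fluorescence ratio B-score, a plate-corrected score, at least three library SD, with initial intensity B-score within 5 SD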
#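 assay system = CHO-K1 cells stably expressing KCNQ1 | medium = assay buffer, equal DMSO in all wells | timing = 37 °C overnight plating, 90-min dark dye load, 20-min compound pretreatment | measured by = kinetic FluxOR thallium fluorescence, 10-s 1-Hz baseline, 110-s post-stimulus read | measure = fluorescence change relative to baseline, converted to B score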
# Kir21 inh: blocks the mouse Kir2.1 inward-rectifier potassium channel; P35561; HEK293-Kir2.1, FluxOR thallium flux fluorescence; hits give low values; B-score at 10 µM; 0.85% of 310,000 active; AID 1672;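 active = fluorescence ratio B-score at or below minus 3 SD of library scores, with starting-brightness B-score within 2 SD, cut at about -4.2 in these data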;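 note: channel flux triggered by added potassium and thallium sulfate stimulus; B-score of peak minus minimum fluorescence over baseline after thallium stimulus; more negative B-score means stronger Kir2.1 block with less thallium influx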
# KCNQ1 block: blocks the human KCNQ1 potassium channel | 1.3% of 310,000 active | AID 2642 | B-score at 10 µM | CHO-K1 KCNQ1, FluxOR thallium flux fluorescence; hits give high values;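 active = compounds whose thallium flux B-score, printed positive for inhibition, exceeds three library SD while starting fluorescence stays within three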;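 note: channel opened by potassium depolarization with thallium stimulus after 20 min compound exposure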
# KCNK3 block: human KCNK3 channel inhibition, primary screen. CHO-KCNK3 thallium flux, FluxOR fluorescence; hits give low values. B-score at 10 µM. AID 602410. 0.84% of 340,000 active;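 active = B-score under library mean minus 4 SD, starting fluorescence ratio at most library mean plus 5 SD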;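 note: more negative B-score means stronger inhibition of thallium flux through KCNK3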
# KCNK9 block conf: human KCNK9 inhibitor confirmation | shares compounds with KCNK9 inh | HEK293 KCNK9 cells, FluxOR thallium flux fluorescence | inhibition, % at 10 µM | 43% of 4,900 active | AID 492992;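 active = thallium signal inhibited by more than 5 SD of the compound-free buffer control wells, on both duplicate plates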;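 note: 0% = assay buffer control wells without compound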
# Kir21 sel: mouse Kir2.1 off-target activity of KCNK9 modulators; AID 492993; 4% of 4,900 active; inhibition, % at 10 µM; Kir2.1 cells, FluxOR thallium flux fluorescence; shares compounds with KCNK9 inh;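 active = thallium signal drop more than 5 SD beyond the mean of the no-compound control wells, seen in both duplicate plates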;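 note: signal is fluorescence rise after thallium addition divided by baseline fluorescence; plate controls were assay buffer only for no effect and full block by chlorpromazine control for full effect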
# HEK293 Tl ctr: second counter-screen for KCNK9 modulators: effect in non-induced cells. shares compounds with KCNK9 inh. non-induced KCNK9-HEK293, FluxOR thallium flux. inhibition, % at 10 µM. 40% of 4,900 active. AID 492997;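 active = thallium signal drop beyond 5 SD of the untreated control mean, on both duplicate plates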;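 note: plate controls were buffer only IC0 wells for no effect and SID17386958 at its maximal inhibitory level for full effect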
# Starred values were filed as active, the others as inactive; i = inactive; . = not tested or not shown.
SMILES,KCNK9 inh,hERG protect,KCNQ1 act,Kir21 inh,KCNQ1 block,KCNK3 block,KCNK9 block conf,Kir21 sel,HEK293 Tl ctr
COCCNC(=O)c1cc2cc3ccc(OC)cc3nc2o1,i,-4,i,0.78,i,i,.,.,.
CCN1C(=O)[C@H]2[C@@H](c3ccc(-c4ccc(OC)cc4)c(OC)c3)N[C@@](CC(C)C)(C(=O)OC)[C@H]2C1=O,.,.,.,.,.,i,.,.,.
Cc1ccc(SCCC(=O)NCCSCc2ccccc2C)cc1,i,-8,i,1.8,i,i,i,i,i
O=C(Nc1nnc(-c2ccc3c(c2)CCCC3)o1)c1ccccc1,i,-9,33*,0.95,i,i,i,i,i
O=C(CCCN1C(=O)/C(=C\c2ccccc2)SC1=S)N1CCOCC1,.,.,.,.,.,i,.,.,.
O=C(Nc1ccccc1)C(=O)Nc1ccccn1,i,-8,i,-0.31,i,i,.,.,.
O=C(CCC1CCCCC1)NCCN1C2=NC[C@H](Cc3ccc(O)cc3)N2C[C@H]1Cc1ccc(O)cc1,i,-8,i,1.7,i,i,.,.,.
Cc1ccc(C)c2nc3sc(C(=O)N4CCOCC4)c(N)c3cc12,i,-16,i,-1.7,i,i,.,.,.
COc1ccc(C(=O)c2coc3ccc(O)c(CN4CCCCC4)c23)cc1,i,-11,i,-3.8,i,i,i,i,i
O=C(C(c1ccccc1)c1ccccc1)N1CCCc2ccccc21,-11*,-11,i,-1.3,i,i,44%*,i,42%*
CCCc1ncc(C(O)c2ccccc2OC)n1C (centres undefined),i,-7,i,0.14,i,i,.,.,.
Cc1ccc(OCCNC(=O)c2ccccc2N)cc1,i,-4,i,-0.03,i,i,.,.,.
COc1ccc2c(-c3ccc(S(N)(=O)=O)cc3)c(-c3ccc(S(C)(=O)=O)cc3)sc2c1,.,.,.,.,.,i,.,.,.
O=C(COC(=O)/C=C/c1ccccc1)NCC1CCCO1 (centres undefined),i,-6,i,0.6,i,i,.,.,.
C[C@@H]1CN[C@H](CCO)/C1=C\c1ccccc1,.,.,.,.,.,i,.,.,.
CC1CC1C(=O)OCc1cc(=O)n2cc(Br)ccc2n1 (centres undefined),i,-5,i,-0.26,i,i,.,.,.
Nc1[nH]n2c(=O)c3c(nc2c1N=Nc1ccc(Cl)cc1)CCCC3,-9.6*,-7,i,-0.1,i,i,39%*,i,i
O=C(N/N=C/c1cc(Br)ccc1OC(=O)c1ccc(Br)cc1)c1ccncc1,-12*,-12,i,-0.39,i,i,45%*,i,34%*
CCn1c2ccccc2c2cc(CN3CCN(C(=O)c4ccco4)CC3)ccc21,i,-21,i,-0.71,i,i,.,.,.
C/C(=N\NC(=O)c1ccccc1O)C1C(=O)c2ccccc2C1=O,i,-31,i,0.93,11*,i,i,i,24%*
Cc1c2ccccc2cc[n+]1CCCS(=O)(=O)[O-],i,-10,i,0.3,i,i,.,.,.
CCOCCCNc1nc2c(C)cccn2c(=O)c1/C=C1\SC(=S)N(CC(C)C)C1=O,i,-12,i,0.19,i,i,.,.,.
Clc1cccc(Cl)c1CSc1nnc(/C=C/c2ccccc2)o1,i,-11,i,-2.1,i,i,i,i,29%*
O=C(CSc1c(Cl)cccc1Cl)N1CCC(c2nc3ccccc3s2)CC1,i,-6,i,0.91,i,i,.,.,.
O=S1(=O)N(Cc2ccccc2F)CCCN1Cc1c(F)cccc1Cl,-14*,-5,i,-0.06,i,i,68%*,i,34%*
SMILES,KCNK9 inh,hERG protect,KCNQ1 act,Kir21 inh,KCNQ1 block,KCNK3 block,KCNK9 block conf,Kir21 sel,HEK293 Tl ctr
CC(C)OC(=O)CSc1nnc(SCc2cccc3ccccc23)s1,i,-5,i,0.43,i,i,i,i,i
O=C(c1nc[nH]c1C(=O)N1CCc2ccccc2C1)N1CCc2ccccc2C1,.,.,.,.,.,i,.,.,.
Cn1c(-c2ccc([N+](=O)[O-])cc2)nc2ccccc21,i,-6,i,1.6,i,i,.,.,.
O=C(CCC1CCCC1)Nc1cccn(Cc2ccccc2Br)c1=O,i,-9,i,0.33,i,i,i,i,26%*
Oc1oc(-c2ccc(Br)cc2)nc1/C=N/c1ccccn1,i,-7,i,0.11,i,i,.,.,.
CCOCCCNCc1ccc(OC)cc1,i,-7,i,1.4,i,i,.,.,.
CC(C)(C)C1=NN(c2ccc([N+](=O)[O-])cc2)C(c2ccccc2)C1 (centres undefined),-8.8*,-2,i,2,9*,i,44%*,i,48%*
Cc1ccc(CNC(=O)c2cc3c(-c4ccc(Cl)cc4)nn(C)c3s2)o1,-12*,-3,i,-1.2,11*,-12*,56%*,i,35%*
CN(C(=O)COC(=O)c1ccc2c(c1)OCO2)c1c(N)n(Cc2ccccc2)c(=O)[nH]c1=O,i,-11,i,-0.99,i,i,.,.,.
O=C(Nc1ccc(Oc2ccc(NC(=O)Nc3ccccc3Cl)cc2)cc1)Nc1ccccc1Cl,i,-4,i,1.4,i,i,.,.,.
CS(=O)(=O)Nc1ccccc1C(=O)NCCSc1ccc(Cl)cc1,i,-13,i,-3.7,i,i,.,.,.
CNCc1ccccc1OCC(=O)Nc1ccccc1OC,i,-7,i,0.29,i,i,.,.,.
CCOC(=O)c1sc(/N=C/c2ccc(O)cc2O)cc1C,i,-6,i,-1.4,i,i,.,.,.
